Test results taken from ChEMBL document CHEMBL4304758, “Development of Peptide-Based Sirtuin Defatty-Acylase Inhibitors Identified by the Fluorescence Probe, SFP3, That Can Efficiently Measure Defatty-Acylase Activity of Sirtuin” (J Med Chem, 2019).
pIC50: −log10 of the molar value. Non-standard residues stand in square brackets, D forms with d. Residues, ends and D or L forms follow the SMILES beside them. *: point of attachment. Phenylacetyl(4-E-phenylazo) = O=C(Cc1ccc(/N=N/c2ccccc2)cc1)*; Lys(thiomyristoyl) = CCCCCCCCCCCCCC(=S)NCCCC[C@H](N)C(=O)O; X5 = CCN(CC)c1ccc(/N=N/c2ccc(CC(=O)*)cc2)cc1; X3 = CN(C)c1ccc(/N=N/c2ccc(CCC(=O)*)cc2)cc1; X4 = CN(C)c1ccc(/N=N/c2ccc(CC(=O)*)cc2)cc1; X2 = CN(C)c1ccc(/N=N/c2ccc(C(=O)*)cc2)cc1

Experiments:
[1] = molecular target: T1, NAD-dependent protein deacetylase sirtuin-2 (Homo sapiens, UniProt Q8IXJ6); experiment: Inhibition of recombinant human SIRT2 demyristoylase activity using p53(Myr)-AMC as substrate measured after 3 hrs in presence of NAD+ and trypsin by fluorescence assay
T1 sequence (Q8IXJ6 whole entry): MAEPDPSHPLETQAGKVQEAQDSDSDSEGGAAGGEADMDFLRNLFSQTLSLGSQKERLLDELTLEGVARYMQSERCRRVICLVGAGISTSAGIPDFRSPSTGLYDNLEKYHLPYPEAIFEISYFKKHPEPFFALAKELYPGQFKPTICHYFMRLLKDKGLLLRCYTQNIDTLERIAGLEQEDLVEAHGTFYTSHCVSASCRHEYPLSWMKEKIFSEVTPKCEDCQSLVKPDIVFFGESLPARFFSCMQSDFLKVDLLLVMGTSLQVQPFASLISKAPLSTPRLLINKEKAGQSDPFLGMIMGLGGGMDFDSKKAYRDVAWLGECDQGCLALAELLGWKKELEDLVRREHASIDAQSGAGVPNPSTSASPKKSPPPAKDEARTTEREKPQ

[2] = molecular target: T2, NAD-dependent protein deacetylase sirtuin-1 (Homo sapiens, UniProt Q96EB6); experiment: Inhibition of recombinant human C-terminal His6-tagged SIRT1 (Met1 to Ser747 residues) defatty-acylase activity expressed in Escherichia coli using SFP3 as substrate measured at 5 mins interval for 60 mins in presence of NAD+ by fluorescence assay
T2 sequence (Q96EB6 whole entry): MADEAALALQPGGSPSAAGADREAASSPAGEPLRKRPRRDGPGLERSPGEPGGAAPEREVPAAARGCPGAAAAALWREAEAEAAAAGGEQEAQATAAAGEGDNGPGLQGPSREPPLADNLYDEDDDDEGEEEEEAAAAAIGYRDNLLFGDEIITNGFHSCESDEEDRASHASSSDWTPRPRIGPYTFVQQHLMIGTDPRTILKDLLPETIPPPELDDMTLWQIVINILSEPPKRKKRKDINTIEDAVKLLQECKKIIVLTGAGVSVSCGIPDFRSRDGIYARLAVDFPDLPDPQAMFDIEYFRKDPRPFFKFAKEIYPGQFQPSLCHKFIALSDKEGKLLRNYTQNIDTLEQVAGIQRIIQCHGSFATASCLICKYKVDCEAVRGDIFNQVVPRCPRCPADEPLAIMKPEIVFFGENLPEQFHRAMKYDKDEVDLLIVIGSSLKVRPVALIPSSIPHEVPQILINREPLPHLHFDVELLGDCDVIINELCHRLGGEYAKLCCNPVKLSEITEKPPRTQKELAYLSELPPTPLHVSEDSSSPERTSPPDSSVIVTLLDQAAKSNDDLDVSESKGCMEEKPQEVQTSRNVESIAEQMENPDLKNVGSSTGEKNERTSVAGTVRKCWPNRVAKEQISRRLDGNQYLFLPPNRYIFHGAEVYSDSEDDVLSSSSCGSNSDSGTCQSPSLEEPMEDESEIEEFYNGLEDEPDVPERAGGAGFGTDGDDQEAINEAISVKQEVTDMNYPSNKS

[3] = molecular target: T1, NAD-dependent protein deacetylase sirtuin-2; experiment: Inhibition of recombinant human SIRT2 deacylation activity using Fluor de Lys Sirt2 as substrate measured at 5 mins interval for 30 mins in presence of NAD+ by fluorescence assay
[4] = molecular target: T3, NAD-dependent protein deacetylase sirtuin-3, mitochondrial (Homo sapiens, UniProt Q9NTG7); experiment: Inhibition of recombinant human SIRT3 (118 to 399 residues) defatty-acylase activity expressed in Escherichia coli using SFP3 as substrate measured at 5 mins interval for 60 mins in presence of NAD+ by fluorescence assay
T3 sequence (Q9NTG7 whole entry): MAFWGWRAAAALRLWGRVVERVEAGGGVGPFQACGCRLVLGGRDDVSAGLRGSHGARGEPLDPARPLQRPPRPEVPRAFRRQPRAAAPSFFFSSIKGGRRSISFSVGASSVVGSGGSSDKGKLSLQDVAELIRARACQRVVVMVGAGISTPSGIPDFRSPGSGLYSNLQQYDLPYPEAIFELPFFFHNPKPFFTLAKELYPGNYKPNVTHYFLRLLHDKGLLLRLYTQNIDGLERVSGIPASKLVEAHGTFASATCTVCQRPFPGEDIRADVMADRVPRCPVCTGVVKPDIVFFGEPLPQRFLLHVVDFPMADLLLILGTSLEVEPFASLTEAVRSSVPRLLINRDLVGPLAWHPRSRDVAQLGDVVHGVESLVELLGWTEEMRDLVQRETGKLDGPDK

[5] = molecular target: T1, NAD-dependent protein deacetylase sirtuin-2; experiment: Drug metabolism assessed as recombinant human SIRT2-mediated deacylation by measuring dabcyl formation at 20 uM measured up to 4 hrs in presence of NAD+ by HPLC analysis; type: ADME
Outline: (§1)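 Compound at 20 μM final (0.2% DMSO) with 350 nM SIRT2 and 500 μM NAD⁺ at 37 °C in buffer I: 50 mM Tris-HCl pH 8.0, 150 mM NaCl, 1 mM DTT, 0.05% Triton X-100. Aliquots taken at 0 and 4 h. Reversed-phase HPLC, TFA water/acetonitrile gradient. Detection at 510, 350 or 254 nm depending on compound.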

[6] = molecular target: T1, NAD-dependent protein deacetylase sirtuin-2; experiment: Inhibition of recombinant human SIRT2 defatty-acylase activity using SFP3 as substrate measured at 5 mins interval for 60 mins in presence of NAD+ by fluorescence assay
[7] = molecular target: T1, NAD-dependent protein deacetylase sirtuin-2; experiment: Drug metabolism assessed as recombinant human SIRT2-mediated deacylation by measuring dabcyl-PH formation at 20 uM measured up to 4 hrs in presence of NAD+ by HPLC analysis; type: ADME; outline: as §1
[8] = molecular target: T2, NAD-dependent protein deacetylase sirtuin-1; experiment: Inhibition of recombinant human C-terminal His6-tagged SIRT1 (Met1 to Ser747 residues) demyristoylase activity expressed in Escherichia coli using p53(Myr)-AMC as substrate measured after 3 hrs in presence of NAD+ and trypsin by fluorescence assay
Outline: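 SIRT1 at 14 nM final with 50 μM p53(Myr)-AMC and 500 μM NAD⁺ in Tris-HCl pH 8.0/NaCl/DTT/Triton buffer, 0.5% DMSO, 3 h at room temperature. Trypsin (100 nM final) plus nicotinamide (1 mM final) then added. Fluorescence Ex 355/Em 460 nm read every 5 min for 20 min at 37 °C. n = 3.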

[9] = molecular target: T3, NAD-dependent protein deacetylase sirtuin-3, mitochondrial; experiment: Inhibition of recombinant human SIRT3 (118 to 399 residues) demyristoylase activity expressed in Escherichia coli using p53(Myr)-AMC as substrate measured after 3 hrs in presence of NAD+ and trypsin by fluorescence assay
SIRT2 = experiment: Stability of the compound in SIRT assay buffer assessed as parent compound remaining at 20 uM measured after 4 hrs in presence of recombinant human SIRT2 and NAD+ by HPLC analysis; type: physicochemical; conditions: read-out: Stability; outline: as §1
[10] = molecular target: NAD-dependent protein deacylase sirtuin-6 (Homo sapiens, UniProt Q8N6T7); experiment: Inhibition of recombinant human N-terminal polyhis-tagged SIRT6 (1 to 355 residues) defatty-acylase activity expressed in Escherichia coli using SFP3 as substrate measured at 5 mins interval for 60 mins in presence of NAD+ by fluorescence assay
Sequence of NAD-dependent protein deacylase sirtuin-6 (Q8N6T7 whole entry, the tested form may be a part): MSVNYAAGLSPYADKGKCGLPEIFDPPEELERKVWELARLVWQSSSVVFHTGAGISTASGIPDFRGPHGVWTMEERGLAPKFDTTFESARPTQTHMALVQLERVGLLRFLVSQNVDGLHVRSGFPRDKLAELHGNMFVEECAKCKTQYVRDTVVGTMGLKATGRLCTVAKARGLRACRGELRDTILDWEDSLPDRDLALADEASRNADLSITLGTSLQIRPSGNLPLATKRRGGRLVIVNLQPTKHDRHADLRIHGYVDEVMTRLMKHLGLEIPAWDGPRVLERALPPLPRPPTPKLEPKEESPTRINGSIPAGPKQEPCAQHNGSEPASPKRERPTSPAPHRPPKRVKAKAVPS
Outline: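 SIRT6 at 48 nM final with 2.5 μM SFP3 and 500 μM NAD⁺ in Tris-HCl pH 8.0 buffer with 150 mM NaCl, 1 mM DTT, 0.05% Triton X-100, final 0.2% DMSO. Enzyme added last. Fluorescence Ex 485/Em 535 nm read every 5 min for 60 min at 37 °C.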

| pIC50 [1] | pIC50 [2] | pIC50 [3] | pIC50 [4] | Drug metabolism [5] | pIC50 [6] | Drug metabolism [7] | pIC50 [8] | pIC50 [9] | remaining at 4 h, 20 µM (SIRT2) | pIC50 [10] | Compound |
| --- | --- | --- | --- | --- | --- | --- | --- | --- | --- | --- | --- |
| 5.80 | < 5.70 | 5.80 | 6.11 | Metabolite_Detected | 6.37 | – | – | – | – | – | CC[C@H](C)[C@H](NC(=O)[C@H](CCCNC(=N)N)NC(C)=O)C(=O)N[C@@H](CCCCNC(=O)c1ccc(/N=N/c2ccc(N(C)C)cc2)cc1)C(=O)N[C@@H](CCCNC(=N)N)C(=O)N[C@@H](Cc1ccc(O)cc1)C(N)=O (Ac-RIK(X2)RY-NH2) |
| < 5.70 | 5.77 | 5.96 | 5.82 | – | 6.52 | Metabolite_Detected | – | – | – | – | CC[C@H](C)[C@H](NC(=O)[C@H](CCCNC(=N)N)NC(C)=O)C(=O)N[C@@H](CCCCNC(=O)CCc1ccc(/N=N/c2ccc(N(C)C)cc2)cc1)C(=O)N[C@@H](CCCNC(=N)N)C(=O)N[C@@H](Cc1ccc(O)cc1)C(N)=O (Ac-RIK(X3)RY-NH2) |
| 6.89 | 6.40 | 6.77 | 6.96 | – | 7.44 | – | 7.01 | 6.48 | > 99% | – | CC[C@H](C)[C@H](NC(=O)[C@H](CCCNC(=N)N)NC(C)=O)C(=O)N[C@@H](CCCCNC(=O)Cc1ccc(/N=N/c2ccc(N(C)C)cc2)cc1)C(=O)N[C@@H](CCCNC(=N)N)C(=O)N[C@@H](Cc1ccc(O)cc1)C(N)=O (Ac-RIK(X4)RY-NH2) |
| 6.72 | 5.96 | 6.59 | 6.74 | – | 7.17 | – | 6.85 | 6.32 | – | – | CC[C@H](C)[C@H](NC(=O)[C@H](CCCNC(=N)N)NC(C)=O)C(=O)N[C@@H](CCCCNC(=O)Cc1ccc(/N=N/c2ccc(N(CC)CC)cc2)cc1)C(=O)N[C@@H](CCCNC(=N)N)C(=O)N[C@@H](Cc1ccc(O)cc1)C(N)=O (Ac-RIK(X5)RY-NH2) |
| 7.36 | 6.48 | 6.96 | 7.34 | – | 7.66 | – | 7.59 | 6.89 | – | 6.60 | CCCCCCCCCCCCCC(=S)NCCCC[C@H](NC(=O)[C@@H](NC(=O)[C@H](CCCNC(=N)N)NC(C)=O)[C@@H](C)CC)C(=O)N[C@@H](CCCNC(=N)N)C(=O)N[C@@H](Cc1ccc(O)cc1)C(N)=O (Ac-RI[Lys(thiomyristoyl)]RY-NH2) |
| < 5.70 | < 5.70 | 6.24 | < 5.70 | – | 5.82 | – | – | – | – | – | CC[C@H](C)[C@H](NC(=O)[C@@H](NC(=O)[C@H](CCCCNC(=O)Cc1ccc(/N=N/c2ccccc2)cc1)NC(=O)[C@H](CC(=O)O)NC(=O)[C@H](CO)NC(C)=O)[C@@H](C)O)C(N)=O (Ac-SDK(Phenylacetyl(4-E-phenylazo))TI-NH2) |
| < 5.70 | < 5.70 | 5.92 | < 5.70 | – | < 5.70 | – | – | – | – | – | CC[C@H](C)[C@H](NC(=O)[C@@H](NC(=O)[C@H](CCCCNC(=O)c1ccc(/N=N/c2ccc(N(C)C)cc2)cc1)NC(=O)[C@H](CC(=O)O)NC(=O)[C@H](CO)NC(C)=O)[C@@H](C)O)C(N)=O (Ac-SDK(X2)TI-NH2) |
| 6.28 | 5.85 | 6.92 | – | – | 6.92 | – | 6.37 | – | – | – | CC[C@H](C)[C@H](NC(=O)[C@H](CCCCNC(=O)Cc1ccc(/N=N/c2ccccc2)cc1)NC(=O)[C@@H](NC(C)=O)C(C)C)C(=O)N[C@@H](CCCCN)C(=O)N[C@@H](CCCCN)C(N)=O (Ac-VK(Phenylacetyl(4-E-phenylazo))IKK-NH2) |
